Measured values published in ChEMBL document CHEMBL1150127, “Microbial and chemical transformation studies of the bioactive marine sesquiterpenes (S)-(+)-curcuphenol and -curcudiol isolated from a deep reef collection of the Jamaican sponge Didiscus oxeata” (J Nat Prod, 2002).
In brackets after ≈: the same amount, converted by molar mass. Activity calls are given as the source filed them. No cut-off for these calls is given here.

How the values were obtained:
[1] = test system: Mycobacterium tuberculosis; experiment: Antituberculosis activity against Mycobacterium tuberculosis; type: functional, organism-based
Hepatitis B virus = experiment: Antiviral activity against Hepatitis B virus replication in human HepG2(2.2.15) cells; type: functional, organism-based
Outline: (§1)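 Run in cultures of 2.2.15 cells. Inhibition of HBV replication reported as EC50 and EC90, and cytotoxicity in the same cells as CC50, all in µg/mL. A selectivity index was taken from cytotoxic and antiviral concentrations.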

[2] = Cytotoxicity against human HepG2(2.2.15) cells; type: cell-based; outline: as §1
Plasmodium falciparum [3] = experiment: Antimalarial activity against Plasmodium falciparum W2; type: functional
Staphylococcus aureus [4] = experiment: Antibacterial activity against methicillin-resistant Staphylococcus aureus; type: functional
Plasmodium falciparum [5] = experiment: Antimalarial activity against Plasmodium falciparum D6; type: functional
Staphylococcus aureus [6] = experiment: Antibacterial activity against Staphylococcus aureus; type: functional
Candida albicans = experiment: Antifungal activity against Candida albicans; type: functional
Cryptococcus neoformans = experiment: Antifungal activity against Cryptococcus neoformans; type: functional

Row | SMILES | Activity [1] | also measured
1 | Cc1ccc([C@@H](C)CCC[C@@H](C)C(=O)O)c(O)c1 | inactive | –
2 | Cc1ccc([C@@H](C)CCCC(C)(C)O)c(O)c1 | inactive | –
3 | CC(C)=CCC[C@H](C)c1ccc(C)c([N+](=O)[O-])c1O | inactive | –
4 | Cc1ccc([C@@H](C)CCC[C@H](C)C(=O)O)c(O)c1 | inactive | –
5 | CC(C)=CCC[C@H](C)c1cc([N+](=O)[O-])c(C)cc1O | inactive | EC50 (Hepatitis B virus): 61 µg/mL (≈ 232 µM); EC90 (Hepatitis B virus): 203 µg/mL (≈ 771 µM); CC50 [2]: 39 µg/mL (≈ 148 µM)
6 | Cc1ccc([C@@H](C)CCCC(C)C(=O)O)c(O)c1 (some centres not stated) | inactive | –
7 | CC(C)=CCC[C@H](C)c1ccc(C)cc1O | inactive | MIC (Plasmodium falciparum [3]): 1.8 µg/mL (≈ 8.24 µM); MBC (Staphylococcus aureus [4]): 12.5 µg/mL (≈ 57.3 µM); MIC (Staphylococcus aureus [4]): 7.5 µg/mL (≈ 34.4 µM); MIC (Plasmodium falciparum [5]): 3.6 µg/mL (≈ 16.5 µM); MBC (Staphylococcus aureus [6]): 12.5 µg/mL (≈ 57.3 µM); MIC (Staphylococcus aureus [6]): 7.5 µg/mL (≈ 34.4 µM); MFC (Candida albicans): 12.5 µg/mL (≈ 57.3 µM); MIC (Candida albicans): 7.5 µg/mL (≈ 34.4 µM); MFC (Cryptococcus neoformans): 12.5 µg/mL (≈ 57.3 µM); MIC (Cryptococcus neoformans): 7.5 µg/mL (≈ 34.4 µM)
8 | C/C(=C\CC[C@H](C)c1ccc(C)cc1O)CO | inactive | –
9 | Cc1ccc([C@@H](C)CCC(=O)O)c(O)c1 | inactive | –
10 | CC(C)=CCC[C@H](C)c1ccc(C)cc1O[C@H]1O[C@H](CO)[C@@H](O)[C@H](O)[C@H]1O | inactive | –
11 | CC(C)=CCC[C@H](C)c1ccc(CO)cc1O | inactive | MIC (Plasmodium falciparum [3]): 2.9 µg/mL (≈ 12.4 µM); MIC (Plasmodium falciparum [5]): 3.8 µg/mL (≈ 16.2 µM)
12 | C/C(C=O)=C\CC[C@H](C)c1ccc(CO)cc1O | inactive | –
13 | Cc1ccc([C@@H](C)CCCC(C)(C)O)c(O[C@H]2O[C@H](CO)[C@@H](O)[C@H](O)[C@H]2O)c1 | inactive | –
14 | Cc1ccc([C@@H](C)CCCC(C)(C)O)c(OC(=O)c2ccncc2)c1 | inactive | –
15 | Cc1ccc([C@@H](C)CCC[C@@H](C)CO)c(O)c1 | inactive | –
16 | Cc1ccc([C@@H](C)CC[C@H](O)C(C)(C)O)c(O)c1 | inactive | –
17 | C/C(=C\CC[C@H](C)c1ccc(CO)cc1O)CO | inactive | –
18 | Cc1ccc([C@@H](C)CC[C@@H](O)C(C)(C)O)c(O)c1 | inactive | –
19 | Cc1ccc([C@@H](C)CCC[C@H](C)CO)c(O)c1 | inactive | –
20 | Cc1ccc([C@@H](C)CCCC(C)CO)c(O)c1 (some centres not stated) | inactive | –
21 | Cc1ccc([C@@H](C)CCC(=O)C(C)(C)O)c(O)c1 | inactive | –
22 | CC(C)=CCC[C@H](C)c1ccc(C)cc1OC(=O)c1ccncc1 | inactive | –
